For data set [1], the target named is T1, Thymidylate kinase (Homo sapiens) (UniProt P23919).
T1 sequence (whole entry): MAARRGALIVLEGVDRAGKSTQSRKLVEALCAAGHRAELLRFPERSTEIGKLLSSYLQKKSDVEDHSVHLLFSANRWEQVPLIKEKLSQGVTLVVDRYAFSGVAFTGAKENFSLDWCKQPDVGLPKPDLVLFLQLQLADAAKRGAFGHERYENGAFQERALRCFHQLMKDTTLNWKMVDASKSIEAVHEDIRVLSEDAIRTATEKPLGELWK
The experiment in a line: Inhibition of GST-tagged human TMPK expressed in Escherichia coli BL21 at 2 uM incubated for 10 mins by luciferase-coupled TMPK assay.

Data set [2] can be described thus: Cytotoxicity in mouse 32D cells after 3 days by WST-1 assay. It is filed as cell-based. The note with it: 72 h, time 3 day. (Tetrazolium dyes change colour on reduction, which living cells bring about.)
The target of data set [3] is T1, Thymidylate kinase (Homo sapiens). The experiment in a line: Inhibition of GST-tagged human TMPK expressed in Escherichia coli BL21 incubated for 20 mins by NADH-coupled colorimetric assay. The method, boiled down:
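Purified hTMPK at 25 °C in 100 mM Tris-HCl pH 7.5, 100 mM KCl, 10 mM MgCl2, 500 μM ATP, 250 μM TMP/CMP. Coupling mix: 500 μM phosphoenolpyruvate, 250 μM NADH, pyruvate kinase (4 units) and lactate dehydrogenase (5 units). NADH change read at 340 nm after 20 min.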

A short description of data set [4]: Cytotoxicity in IL-3-dependent mouse 32D cells expressing Bcr-Abl after 3 days by WST-1 assay. It is filed as functional, cell-based. The note with it: 72 h.
Data set [5] concerns the target T2, Thymidylate kinase (Homo sapiens, UniProt P23919).
T2 sequence (P23919 whole entry): T1 sequence (whole entry)
Put plainly: Inhibition of GST-tagged human TMPK expressed in Escherichia coli BL21 incubated for 10 mins by luciferase-coupled TMPK assay. The method, boiled down:
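Purified hTMPK (10 μL of 0.1 μg/μL) and compound (10 μL of 10 μM, diluted from 10 mM DMSO stock) added to 100 mM Tris-HCl pH 7.5, 100 mM KCl, 10 mM MgCl2, 5 μM ATP, 100 μM dTMP. Reaction run 10 min at 25 °C. Remaining ATP read by CellTiter-Glo luminescence. IC50 from triplicate independent experiments.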

The nature of data set [6]: Inhibition of tyrosine kinase activity in protein samples from human MDA-MB-231 cells using TK substrate incubated for 30 mins. It is filed as cell-based. The settings on record: MDA-MB-231, 0.5 h. The method, boiled down:
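Tyrosine kinase immunoprecipitated from MB-231 cell protein extracts and suspended in kinase solution with 10 mM 2-mercaptoethanol. Diluted enzyme mixed with compound (from 5 mM aqueous dilution) and ATP on substrate-coated wells, 37 °C, 30 min. Phosphotyrosine detected with anti-phosphotyrosine (PY20)-HRP and HRP substrate, stopped with H2SO4, absorbance read at 450 nm.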

The target of data set [7] is T1, Thymidylate kinase (Homo sapiens). Put plainly: Binding affinity to GST-tagged human TMPK expressed in Escherichia coli BL21 pre-incubated for 30 mins at 25 degC followed by UV irradiation by HRP based Western blot analysis. The method, boiled down:
(§1)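 Photoprobe (6.8 μL of 3 mM DMSO stock) and purified hTMPK incubated in 1 mL PBS pH 7.4 with protease inhibitor cocktail, 25 °C, 30 min. Irradiation where applied: 254-nm UV, three 1-min exposures. Samples boiled in SDS sample buffer and run on 12% SDS-PAGE. Transferred to PVDF, probed with streptavidin-HRP, detected by chemiluminescence.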

Data set [8] has the same target. Put plainly: Binding affinity to GST-tagged human TMPK expressed in Escherichia coli BL21 pre-incubated for 30 mins at 25 degC followed by absence of irradiation by HRP based Western blot analysis. The method, boiled down:
as §1
In general terms: In western blotting, separated proteins are transferred to a membrane and probed.

Data set [9] shares this target. The experiment in a line: Binding affinity to ATP binding site of GST-tagged human TMPK expressed in Escherichia coli […] assessed as mass shift of labeled peptides in presence of trypsin by LC-MS/MS analysis. The method in brief:
(§2)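 Purified hTMPK (from GST fusion in E. coli […], thrombin-cleaved) preincubated with biotin-arylazide photoprobe in PBS pH 7.4, 25 °C, 30 min, then irradiated with 254-nm UV light three times for 1 min each. Protein denatured in 6.5 M urea, reduced with DTT and alkylated with iodoacetamide. Digested with trypsin (1:50 w/w) or chymotrypsin (1:100 w/w), 37 °C, 16 h. Peptides analysed by nanoLC-ESI-MS/MS, with or without monomeric avidin enrichment.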

Data set [10] has the same target. Put plainly: Binding affinity to ATP binding site of GST-tagged human TMPK expressed in […] assessed as mass shift of labeled peptides in presence of chymotrypsin by LC-MS/MS analysis. The method, boiled down:
as §2

The target is the same in data set [11]. Put plainly: Binding affinity to GST-tagged human TMPK expressed in Escherichia coli BL21 assessed as formation of disulfide bonds with Cys residues incubated for 30 mins at 25 degC in presence of trypsin by LC-MS/MS analysis. The method in brief:
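hTMPK incubated with compound (20 μL of 10 mM DMSO stock in 1 mL PBS pH 7.4), 25 °C, 30 min. DTNB served as positive control and DMSO as negative control. Excess compound removed by dialysis against water. Digested with trypsin (1:50 w/w), 37 °C, 12 h, without denaturation or DTT reduction. Peptides analysed by nanoLC-ESI-MS/MS.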

The target is the same in data set [12]. Put plainly: Inhibition of GST-tagged human TMPK expressed in Escherichia coli BL21 incubated for 10 mins in presence of [gamma-32P]ATP by 32P-phosphate transfer assay. The method, boiled down: (§3)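 hTMPK (0.2 μg) or Candida Cdc8 (0.02 μg; GST fusion from E. coli BL21, purified similarly). Compound preincubated 10 min, then enzyme added to 0.05 μM [γ-32P]ATP, 50 μM ATP and 50 μM dTMP in 100 mM Tris-HCl, 100 mM KCl, 10 mM MgCl2. Stopped by heating. Products separated by PEI-cellulose TLC (2 M acetic acid/0.5 M LiCl), and 32P-dTDP spots counted by scintillation.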

In data set [13] the test system is Candida. Put plainly: Inhibition of Candida Cdc8 incubated for 10 mins in presence of [gamma-32P]ATP by 32P-phosphate transfer assay. The method, boiled down:
as §3

For data set [14], the target named is T1, Thymidylate kinase (Homo sapiens). The experiment in a line: Binding affinity to GST-tagged human TMPK expressed in Escherichia coli BL21 assessed as binding constant for compound to protein 1:1 stoichiometry by ITC analysis. The method, boiled down:
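ITC in PBS pH 7.4 with 50% glycerol at 298 K, stirring at 1000 rpm. Compound (1.228 mM) injected into hTMPK (0.0817 mM): a first 0.5 μL injection, then 2 μL injections at 4-min spacing. Fitted for stoichiometry, association constant, ΔH and ΔS.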
A general note: Isothermal titration calorimetry measures the heat released or taken up as one component is titrated into another.

Activity calls are given as the source filed them. No cut-off for these calls is given here.

By inhibition is commonly meant how much of the control response was suppressed. As for `CC(C)(C)OC(=O)N1CCN(C(=O)COc2nsc3ccccc23)CC1`, the inhibition result in data set [1] is “inactive”.

Consider `CC(C)(C)OC(=O)N1CCN(C(=O)COc2nsc3ncccc23)CC1`, for which the inhibition result in data set [1] is “inactive”.

A word on the EC50: it is the concentration at which the effect is half-maximal. A high value points to a less potent agent. One may read the IC50 as the point on the concentration scale where inhibition reaches its midpoint. For the compound `CC(C)(C)OC(=O)N1CCN(C(=O)Cn2sc3ncccc3c2=O)CC1`, the Activity entry in data set [2] is listed as “Non-Toxic”. In addition, in [3], the inhibition entry is “Active”. The same compound returned a half-maximal effective concentration (EC50) in data set [4] of 1400 nM. Besides, the IC50 in [5] was 470 nM; in data set [6], more than 100 µM. In data set [1], this compound came in with an inhibition of 91.3%.

For `[N-]=[N+]=Nc1ccc2c(=O)n(CC(=O)N3CCN(CCOCCOCCOC(=O)CCCC[C@@H]4SC[C@@H]5NC(=O)N[C@@H]54)CC3)sc2c1`, the inhibition in data set [1] was found to be 86.9%. In addition, the result in [7] was Active. The result in data set [8] was inactive. For the same compound, the Activity in data set [9] worked out at 648 Da; in data set [10], 422 Da. Moreover, the 50% inhibitory concentration (IC50) in [6] is more than 100 µM.

Consider `O=c1c2ccccc2sn1-c1ccccc1`, for which the outcome in data set [11] was Active.

In data set [1], `O=c1c2ccccc2sn1-c1ccc(F)c(Cl)c1` showed an inhibition of less than 2%.

Consider `CCOC(=O)N1CCN(C(=O)Cn2sc3ccccc3c2=O)CC1`, for which, in data set [1], the inhibition came to 70%.

As to `CC(C)(C)OC(=O)N1CCN(C(=O)Cn2sc3ccccc3c2=O)CC1`, the Activity result in data set [2] was “Non-Toxic”. Further, the inhibition result in data set [3] is “Active”. For the same compound, the EC50 in [4] came to 650 nM. For the same compound, the IC50 in data set [5] is 350 nM; in [6] it was more than 100 µM. The compound also showed an inhibition in [1] of 91.3%.

In turn, `Cc1cc(C)c2c(=O)n(CC(=O)N3CCN(C(=O)OC(C)(C)C)CC3)sc2n1` yielded an inhibition in [1] of 76.3%.

Turning to `O=C(O)c1cc(SSc2ccc([N+](=O)[O-])c(C(=O)O)c2)ccc1[N+](=O)[O-]`, the outcome in [11] was Active.

On to `CCOC(=O)N1CCN(C(=O)Cn2sc3nc(C)cc(C)c3c2=O)CC1`, for which the Activity entry in data set [2] was “Non-Toxic”. Also, the outcome in [11] was inactive. Also, the inhibition result in data set [3] and in data set [12] was “Active” in each case. For the same compound, it took 880 nM to reach a half-maximal effect in data set [4] (EC50). Moreover, the results for the IC50 in [5] and in [6] were 1650 nM and more than 100 µM, respectively. In [1], the inhibition amounted to 70%. The inhibition result in [13] is “inactive”.

Take `Cc1cc(C)c2c(=O)n(CC(=O)N3CCNCC3)sc2n1`: the K in data set [14] came to 127000 M⁻¹. In [1], this compound registered an inhibition of 73.4%.

In turn, `CCOC(=O)N1CCN(C(=O)CCCn2sc3ccccc3c2=O)CC1` yielded an inhibition in data set [1] of 7%.

With `CCOC(=O)N1CCN(C(=O)COc2nsc3cc(C)cc(C)c23)CC1`, the inhibition result in data set [1] was “inactive”.

(Values after ChEMBL document CHEMBL4680087, “Chemical Inhibition of Human Thymidylate Kinase and Structural Insights into the Phosphate Binding Loop and Ligand-Induced Degradation” (J Med Chem, 2016).)
